Results as given in ChEMBL document CHEMBL3098105, “7,7'-Diazaindirubin--a small molecule inhibitor of casein kinase 2 in vitro and in cells” (Bioorg Med Chem, 2014).

Experiments:
[1] = target: Serine/threonine-protein kinase 33 (Homo sapiens) (UniProt Q9BYT3); experiment: Inhibition of human STK33 assessed as residual activity at 1 uM relative to control
UACC-62 = experiment: Antiproliferative activity against human UACC62 cells after 3 days by sulforhodamine B assay; format: functional; settings: UACC-62, 72 h
[2] = target: Serine/threonine-protein kinase B-raf (Homo sapiens) (UniProt P15056); experiment: Inhibition of wild type B-RAF (unknown origin) assessed as residual activity at 1 uM relative to control
[3] = target: Mitogen-activated protein kinase 8 (Homo sapiens) (UniProt P45983); experiment: Inhibition of human JNK1alpha1 assessed as residual activity at 1 uM relative to control
[4] = target: Receptor-type tyrosine-protein kinase FLT3 (Homo sapiens) (UniProt P36888); experiment: Inhibition of human Flt3 assessed as residual activity at 1 uM relative to control
[5] = target: Cyclin-dependent kinase 2/cyclin E1 (Homo sapiens) (UniProt P24864+P24941); experiment: Inhibition of CDK2/CycE (unknown origin) assessed as residual activity at 10 uM relative to control; format: protein-complex assay
[6] = target: RAC-alpha serine/threonine-protein kinase (Homo sapiens) (UniProt P31749); experiment: Inhibition of human PKBalpha assessed as residual activity at 1 uM relative to control
[7] = target: Vascular endothelial growth factor receptor 2 (Homo sapiens) (UniProt P35968); experiment: Inhibition of VEGF-R2 (unknown origin) assessed as residual activity at 1 uM relative to control
[8] = target: Interleukin-1 receptor-associated kinase 4 (Homo sapiens) (UniProt Q9NWZ3); experiment: Inhibition of human IRAK4 assessed as residual activity at 1 uM relative to control
[9] = target: Cyclin-dependent kinase 5/CDK5 activator 1 (Homo sapiens) (UniProt Q00535+Q15078); experiment: Inhibition of human CDK5/p35 assessed as residual activity at 1 uM relative to control; format: protein-complex assay
[10] = target: Mast/stem cell growth factor receptor Kit (Homo sapiens) (UniProt P10721); experiment: Inhibition of human cKit assessed as residual activity at 1 uM relative to control
[11] = target: Homeodomain-interacting protein kinase 1 (Homo sapiens) (UniProt Q86Z02); experiment: Inhibition of human HIPK1 assessed as residual activity at 1 uM relative to control
[12] = target: Proto-oncogene tyrosine-protein kinase ROS (Homo sapiens) (UniProt P08922); experiment: Inhibition of human Ros assessed as residual activity at 1 uM relative to control
[13] = target: Tyrosine-protein kinase TXK (Homo sapiens) (UniProt P42681); experiment: Inhibition of human Txk assessed as residual activity at 1 uM relative to control
[14] = target: Phosphorylase b kinase gamma catalytic chain, liver/testis isoform (Homo sapiens) (UniProt P15735); experiment: Inhibition of human PhKgamma2 assessed as residual activity at 1 uM relative to control
[15] = target: Testis-specific serine/threonine-protein kinase 1 (Homo sapiens) (UniProt Q9BXA7); experiment: Inhibition of human TSSK1 assessed as residual activity at 1 uM relative to control
[16] = target: Serine/threonine-protein kinase mTOR (Homo sapiens) (UniProt P42345); experiment: Inhibition of human mTOR assessed as residual activity at 1 uM relative to control
[17] = Antiproliferative activity against human HCC2998 cells after 3 days by sulforhodamine B assay; format: functional; settings: HCC 2998, 72 h
Procedure, shortened: (§1)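 Tested in the NCI 60 cell line panel. GI50 is the concentration giving 50% inhibition of cell growth, and values are the mean of two series of tests.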

[18] = target: Serine/threonine-protein kinase Chk2 (Homo sapiens) (UniProt O96017); experiment: Inhibition of CHK2 (unknown origin) assessed as residual activity at 1 uM relative to control
[19] = Antiproliferative activity against human OVCAR5 cells after 3 days by sulforhodamine B assay; format: functional; settings: OVCAR-5, 72 h; procedure, shortened: as §1
[20] = target: Myotonin-protein kinase (Homo sapiens) (UniProt Q09013); experiment: Inhibition of human DMPK assessed as residual activity at 1 uM relative to control
NCI-H226 = experiment: Antiproliferative activity against human NCI-H226 cells after 3 days by sulforhodamine B assay; format: functional; settings: NCI-H226, 72 h; procedure, shortened: as §1
[21] = target: SRSF protein kinase 2 (Homo sapiens) (UniProt P78362); experiment: Inhibition of human SRPK2 assessed as residual activity at 1 uM relative to control
[22] = target: Mast/stem cell growth factor receptor Kit (Homo sapiens) (UniProt P10721); experiment: Inhibition of KIT (unknown origin) assessed as residual activity at 1 uM relative to control
MCF7 = experiment: Antiproliferative activity against human MCF7 cells after 3 days by SRB assay; format: functional, cell-based; settings: MCF7, 72 h
Procedure, shortened: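 Cells grown at 37 °C, 5% CO2, with 10% heat-inactivated FBS: LXFL529L in RPMI 1640, MCF7 and HT29 in DMEM. Seeded, allowed 24 h growth, then exposed to the drug at various concentrations for 3 days in serum medium. Fixed with TCA for 1 h at 4 °C, stained with 0.4% SRB, eluted in 10 mM Tris pH 10.5, read at 570 nm as % T/C. IC50 taken from dose–response curves of at least three independent experiments.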

[23] = target: Platelet-derived growth factor receptor alpha (Homo sapiens) (UniProt P16234); experiment: Inhibition of human PDGFRalpha assessed as residual activity at 1 uM relative to control
[24] = target: Testis-specific serine/threonine-protein kinase 2 (Homo sapiens) (UniProt Q96PF2); experiment: Inhibition of human TSSK2 assessed as residual activity at 1 uM relative to control
[25] = target: Tyrosine-protein kinase Fgr (Homo sapiens) (UniProt P09769); experiment: Inhibition of human Fgr assessed as residual activity at 1 uM relative to control
[26] = target: Eukaryotic elongation factor 2 kinase (Homo sapiens) (UniProt O00418); experiment: Inhibition of human eEF-2K assessed as residual activity at 1 uM relative to control
[27] = target: Serine/threonine-protein kinase PAK 5 (Homo sapiens) (UniProt Q9P286); experiment: Inhibition of human PAK5 assessed as residual activity at 1 uM relative to control
[28] = target: Serine/threonine-protein kinase D1 (Homo sapiens) (UniProt Q15139); experiment: Inhibition of human PKCmu assessed as residual activity at 1 uM relative to control
[29] = target: Focal adhesion kinase 1 (Homo sapiens) (UniProt Q05397); experiment: Inhibition of FAK fl (unknown origin) assessed as residual activity at 10 uM relative to control
[30] = target: Proto-oncogene tyrosine-protein kinase Src (Homo sapiens) (UniProt P12931); experiment: Inhibition of human cSRC assessed as residual activity at 1 uM relative to control
[31] = target: Casein kinase II subunit alpha' (Homo sapiens) (UniProt P19784); experiment: Inhibition of human CK2a2 assessed as residual activity at 1 uM relative to control
[32] = target: RAF proto-oncogene serine/threonine-protein kinase (Homo sapiens) (UniProt P04049); experiment: Inhibition of RAF1 (unknown origin) assessed as residual activity at 1 uM relative to control

Sequence of Mast/stem cell growth factor receptor Kit (Homo sapiens) (P10721 whole entry): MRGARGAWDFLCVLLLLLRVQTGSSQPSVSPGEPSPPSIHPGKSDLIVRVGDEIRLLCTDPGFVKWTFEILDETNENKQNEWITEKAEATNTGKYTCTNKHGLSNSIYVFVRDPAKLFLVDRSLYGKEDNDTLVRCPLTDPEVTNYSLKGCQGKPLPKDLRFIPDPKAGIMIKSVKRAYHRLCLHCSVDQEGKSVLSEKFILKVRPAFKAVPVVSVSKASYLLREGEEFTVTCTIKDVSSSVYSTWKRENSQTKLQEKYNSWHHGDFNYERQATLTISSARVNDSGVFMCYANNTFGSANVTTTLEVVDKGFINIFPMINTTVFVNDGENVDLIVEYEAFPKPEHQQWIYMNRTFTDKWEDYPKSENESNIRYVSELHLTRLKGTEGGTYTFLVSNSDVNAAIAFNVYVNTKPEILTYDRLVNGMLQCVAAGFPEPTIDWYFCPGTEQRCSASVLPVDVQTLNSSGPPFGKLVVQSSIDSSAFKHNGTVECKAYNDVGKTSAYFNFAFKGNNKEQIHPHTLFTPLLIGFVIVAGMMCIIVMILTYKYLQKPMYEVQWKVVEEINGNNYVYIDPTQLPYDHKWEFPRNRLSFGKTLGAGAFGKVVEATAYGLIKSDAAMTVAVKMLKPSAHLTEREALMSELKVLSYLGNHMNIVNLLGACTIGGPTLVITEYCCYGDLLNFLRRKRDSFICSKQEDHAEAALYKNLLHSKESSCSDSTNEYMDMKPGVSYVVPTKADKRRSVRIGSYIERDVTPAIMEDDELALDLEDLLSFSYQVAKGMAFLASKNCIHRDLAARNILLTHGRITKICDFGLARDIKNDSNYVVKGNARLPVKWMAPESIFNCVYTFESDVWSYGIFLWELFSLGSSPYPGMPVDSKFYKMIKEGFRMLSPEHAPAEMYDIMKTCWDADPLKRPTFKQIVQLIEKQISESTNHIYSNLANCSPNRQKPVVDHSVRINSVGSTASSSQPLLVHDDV
Sequence of Testis-specific serine/threonine-protein kinase 1 (Homo sapiens) (Q9BXA7 whole entry): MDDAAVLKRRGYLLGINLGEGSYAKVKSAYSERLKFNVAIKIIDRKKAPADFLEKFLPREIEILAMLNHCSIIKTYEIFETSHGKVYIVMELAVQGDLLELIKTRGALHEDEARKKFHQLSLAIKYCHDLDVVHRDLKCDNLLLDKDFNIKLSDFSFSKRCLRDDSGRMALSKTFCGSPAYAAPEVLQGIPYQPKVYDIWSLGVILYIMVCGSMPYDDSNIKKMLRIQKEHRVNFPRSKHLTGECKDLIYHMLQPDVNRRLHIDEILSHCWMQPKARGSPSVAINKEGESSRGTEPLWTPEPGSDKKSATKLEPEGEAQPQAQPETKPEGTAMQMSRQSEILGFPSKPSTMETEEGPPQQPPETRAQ
Sequence of Serine/threonine-protein kinase D1 (Homo sapiens) (Q15139 whole entry): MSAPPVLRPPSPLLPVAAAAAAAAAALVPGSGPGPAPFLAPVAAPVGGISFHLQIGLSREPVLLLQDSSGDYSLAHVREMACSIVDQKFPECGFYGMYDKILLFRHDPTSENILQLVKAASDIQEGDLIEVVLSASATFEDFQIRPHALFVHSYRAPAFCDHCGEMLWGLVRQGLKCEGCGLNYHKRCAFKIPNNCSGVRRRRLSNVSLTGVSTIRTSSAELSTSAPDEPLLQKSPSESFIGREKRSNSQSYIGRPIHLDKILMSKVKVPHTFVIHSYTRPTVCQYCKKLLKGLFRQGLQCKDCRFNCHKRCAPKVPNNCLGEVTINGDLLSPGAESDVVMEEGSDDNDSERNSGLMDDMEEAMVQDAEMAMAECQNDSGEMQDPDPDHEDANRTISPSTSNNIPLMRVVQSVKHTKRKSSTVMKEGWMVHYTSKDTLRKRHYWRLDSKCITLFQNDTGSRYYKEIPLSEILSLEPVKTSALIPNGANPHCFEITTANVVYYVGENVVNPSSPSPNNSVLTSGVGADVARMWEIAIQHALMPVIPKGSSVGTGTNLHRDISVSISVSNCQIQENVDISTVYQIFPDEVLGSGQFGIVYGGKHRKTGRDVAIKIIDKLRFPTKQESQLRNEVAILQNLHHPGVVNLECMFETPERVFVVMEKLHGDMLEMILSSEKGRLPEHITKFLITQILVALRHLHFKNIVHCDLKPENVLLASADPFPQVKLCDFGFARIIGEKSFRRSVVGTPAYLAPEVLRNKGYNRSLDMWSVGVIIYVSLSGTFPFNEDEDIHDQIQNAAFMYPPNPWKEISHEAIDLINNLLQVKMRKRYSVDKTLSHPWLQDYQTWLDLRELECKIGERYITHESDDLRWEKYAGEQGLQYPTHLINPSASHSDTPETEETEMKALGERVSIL
Sequence of Serine/threonine-protein kinase 33 (Homo sapiens) (Q9BYT3 whole entry, looked up): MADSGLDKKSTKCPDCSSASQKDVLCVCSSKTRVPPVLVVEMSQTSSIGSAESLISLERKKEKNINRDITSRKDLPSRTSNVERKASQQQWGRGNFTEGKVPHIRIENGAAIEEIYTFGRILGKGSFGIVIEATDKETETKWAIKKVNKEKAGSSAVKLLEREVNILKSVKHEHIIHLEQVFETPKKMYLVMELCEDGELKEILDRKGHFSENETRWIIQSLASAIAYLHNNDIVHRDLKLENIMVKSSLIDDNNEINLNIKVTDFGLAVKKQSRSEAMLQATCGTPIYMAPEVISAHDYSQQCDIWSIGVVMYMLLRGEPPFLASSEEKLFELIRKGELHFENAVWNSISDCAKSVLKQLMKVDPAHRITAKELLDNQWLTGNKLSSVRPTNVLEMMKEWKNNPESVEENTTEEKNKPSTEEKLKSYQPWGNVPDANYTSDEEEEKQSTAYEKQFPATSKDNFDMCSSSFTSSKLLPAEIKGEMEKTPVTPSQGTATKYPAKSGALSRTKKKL
Sequence of Casein kinase II subunit alpha' (Homo sapiens) (P19784 whole entry, looked up): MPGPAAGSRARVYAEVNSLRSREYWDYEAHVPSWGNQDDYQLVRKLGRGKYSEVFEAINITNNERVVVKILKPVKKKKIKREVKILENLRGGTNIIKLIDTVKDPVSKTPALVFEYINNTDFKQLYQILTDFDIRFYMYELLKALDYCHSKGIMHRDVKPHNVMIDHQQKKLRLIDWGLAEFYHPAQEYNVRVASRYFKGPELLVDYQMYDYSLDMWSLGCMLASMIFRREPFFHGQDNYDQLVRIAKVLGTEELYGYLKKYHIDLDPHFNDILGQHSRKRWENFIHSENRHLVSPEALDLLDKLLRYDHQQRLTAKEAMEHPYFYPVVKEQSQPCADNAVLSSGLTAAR
Sequence of Homeodomain-interacting protein kinase 1 (Homo sapiens) (Q86Z02 whole entry, looked up): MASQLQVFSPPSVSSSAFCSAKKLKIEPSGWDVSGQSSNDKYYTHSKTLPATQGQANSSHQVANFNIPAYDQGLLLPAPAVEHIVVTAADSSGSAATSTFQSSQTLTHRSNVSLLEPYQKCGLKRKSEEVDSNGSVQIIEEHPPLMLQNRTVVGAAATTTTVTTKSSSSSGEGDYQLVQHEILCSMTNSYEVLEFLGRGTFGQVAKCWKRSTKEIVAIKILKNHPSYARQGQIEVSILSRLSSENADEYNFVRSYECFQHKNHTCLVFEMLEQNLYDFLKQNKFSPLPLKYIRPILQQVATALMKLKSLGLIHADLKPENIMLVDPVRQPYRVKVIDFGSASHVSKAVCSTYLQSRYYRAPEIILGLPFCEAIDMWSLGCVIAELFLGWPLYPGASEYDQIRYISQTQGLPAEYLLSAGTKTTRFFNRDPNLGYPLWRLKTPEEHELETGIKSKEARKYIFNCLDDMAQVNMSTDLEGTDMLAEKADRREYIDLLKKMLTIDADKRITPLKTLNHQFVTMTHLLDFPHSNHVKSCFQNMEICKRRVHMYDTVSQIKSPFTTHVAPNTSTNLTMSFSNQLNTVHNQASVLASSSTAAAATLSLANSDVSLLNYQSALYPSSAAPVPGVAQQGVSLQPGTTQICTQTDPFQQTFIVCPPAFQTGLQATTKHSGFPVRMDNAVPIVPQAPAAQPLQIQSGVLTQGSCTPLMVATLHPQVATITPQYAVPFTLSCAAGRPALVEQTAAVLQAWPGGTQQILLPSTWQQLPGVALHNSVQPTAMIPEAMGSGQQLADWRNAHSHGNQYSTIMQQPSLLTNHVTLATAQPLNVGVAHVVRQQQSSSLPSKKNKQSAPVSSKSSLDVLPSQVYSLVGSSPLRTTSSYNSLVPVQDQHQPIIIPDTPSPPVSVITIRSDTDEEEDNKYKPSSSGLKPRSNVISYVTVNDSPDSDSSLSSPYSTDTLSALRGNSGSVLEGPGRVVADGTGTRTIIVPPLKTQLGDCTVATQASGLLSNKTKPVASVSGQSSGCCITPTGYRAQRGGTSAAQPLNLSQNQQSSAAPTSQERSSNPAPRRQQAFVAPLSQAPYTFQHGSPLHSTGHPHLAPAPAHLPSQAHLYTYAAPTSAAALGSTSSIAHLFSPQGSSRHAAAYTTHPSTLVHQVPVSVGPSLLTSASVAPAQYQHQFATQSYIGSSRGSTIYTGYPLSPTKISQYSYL
Sequence of Testis-specific serine/threonine-protein kinase 2 (Homo sapiens) (Q96PF2 whole entry): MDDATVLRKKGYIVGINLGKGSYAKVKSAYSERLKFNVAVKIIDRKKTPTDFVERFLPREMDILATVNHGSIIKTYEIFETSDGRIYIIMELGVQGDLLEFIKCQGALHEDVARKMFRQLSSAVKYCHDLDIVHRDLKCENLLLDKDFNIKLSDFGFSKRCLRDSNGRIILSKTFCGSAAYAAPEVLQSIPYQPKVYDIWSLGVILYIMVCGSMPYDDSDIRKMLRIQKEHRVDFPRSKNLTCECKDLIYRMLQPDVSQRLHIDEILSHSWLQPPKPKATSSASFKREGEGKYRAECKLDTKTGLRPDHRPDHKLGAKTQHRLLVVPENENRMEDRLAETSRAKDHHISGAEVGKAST

O=C1Nc2ncccc2/C1=C1/Nc2ncccc2C1=O
Activity [1]: 91%
GI50 (UACC-62): 432 nM
Activity [2]: 80%
Activity [3]: 97%
Activity [4]: 69%
Activity [5]: 77%
Activity [6]: 94%
Activity [7]: 93%
Activity [8]: 93%
Activity [9]: 96%
Activity [10]: 83%
Activity [11]: 80%
Activity [12]: 102%
Activity [13]: 126%
Activity [14]: 104%
Activity [15]: 85%
Activity [16]: 99%
GI50 [17]: 502 nM
Activity [18]: 89%
GI50 [19]: 2470 nM
Activity [20]: 95%
GI50 (NCI-H226): 1420 nM
Activity [21]: 108%
Activity [22]: 108%
IC50 (MCF7): 500 nM
Activity [23]: 96%
Activity [24]: 66%
Activity [25]: 114%
Activity [26]: 94%
Activity [27]: 61%
Activity [28]: 93%
Activity [29]: 63%
Activity [30]: 63%
Activity [31]: 28%
Activity [32]: 97%
